Converted amounts (≈) assume the structure as drawn.
Assays:
Salmonella typhimurium = test: Antibacterial activity against Salmonella Typhimurium ATCC 14028 after 24 hrs; format: functional, Salmonella enterica subsp. enterica serovar Typhimurium; conditions: Salmonella enterica, ATCC 14028, 24 h
Outline: (§1)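 Bacteria were grown overnight in LB broth at 37 °C, harvested by centrifugation and washed twice with sterile water. Test compounds were dissolved as DMSO stocks and serially diluted twofold in Standard method broth. Wells received broth containing about 10⁵ cfu/ml of bacteria and were incubated 24 h at 37 °C. The MIC was recorded.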

Bacillus subtilis = test: Antibacterial activity against Bacillus subtilis ATCC 6633 after 24 hrs; format: functional; conditions: ATCC 6633, 24 h; outline: as §1
Staphylococcus aureus = test: Antibacterial activity against Staphylococcus aureus ATCC 6538p after 24 hrs; format: functional; outline: as §1
Trichophyton benhamiae = test: Antifungal activity against Trichophyton mentagrophytes IFO 40996 after 48 to 72 hrs; format: functional, Arthroderma benhamiae
Outline: (§2)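 Filamentous fungi were grown on potato dextrose agar for 2 weeks at 28 °C. Spores were washed three times in sterile water and resuspended at 10⁵ spores/ml. Compounds were dissolved in DMSO and serially diluted twofold in potato dextrose broth. Wells received broth containing about 10⁴ cells/ml and were incubated 48–72 h at 28 °C. The MIC was recorded.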

Aspergillus fumigatus = test: Antifungal activity against Aspergillus fumigatus HIC6094 after 48 to 72 hrs; format: functional; outline: as §2
Proteus vulgaris = test: Antibacterial activity against Proteus vulgaris ATCC 3851 after 24 hrs; format: functional; conditions: ATCC 3851, 24 h; outline: as §1
Micrococcus luteus = test: Antibacterial activity against Micrococcus luteus IFC 12708 after 24 hrs; format: functional; outline: as §1
Escherichia coli = test: Antibacterial activity against Escherichia coli ATCC 25922 after 24 hrs; format: functional; conditions: ATCC 25922, 24 h; outline: as §1
Candida albicans = test: Antifungal activity against Candida albicans ATCC 10231 after 48 to 72 hrs; format: functional
Outline: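 C. albicans ATCC 10231 was grown 48 h at 28 °C in YPD broth (1% yeast extract, 2% peptone, 2% dextrose), centrifuged and washed twice with sterile water. Compounds were dissolved in DMSO and serially diluted twofold in potato dextrose broth. Wells received broth containing about 10³ cells/ml and were incubated 48–72 h at 28 °C. The MIC was recorded.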

Trichophyton rubrum = test: Antifungal activity against Trichophyton rubrum IFO 9185 after 48 to 72 hrs; format: functional; outline: as §2

Structure (SMILES)	MIC (Salmonella typhimurium) [µg/mL]	MIC (Bacillus subtilis) [µg/mL]	MIC (Staphylococcus aureus) [µg/mL]	MIC (Trichophyton benhamiae) [µg/mL]	MIC (Aspergillus fumigatus) [µg/mL]	MIC (Proteus vulgaris) [µg/mL]	MIC (Micrococcus luteus) [µg/mL]	MIC (Escherichia coli) [µg/mL]	MIC (Candida albicans) [µg/mL]	MIC (Trichophyton rubrum) [µg/mL]
COCc1cc(O)c(O)c(Br)c1Cc1cc(O)c(O)c(Br)c1Br	25 (≈ 48.7 µM)	25 (≈ 48.7 µM)	25 (≈ 48.7 µM)	25 (≈ 48.7 µM)	25 (≈ 48.7 µM)	25 (≈ 48.7 µM)	25 (≈ 48.7 µM)	> 100	25 (≈ 48.7 µM)	25 (≈ 48.7 µM)
OCc1cc(O)c(O)cc1Cc1ccc(O)c(O)c1	> 100	> 100	> 100	> 100	> 100	> 100	> 100	> 100	> 100	> 100
Oc1c(Br)cc(Cc2cc(Br)c(O)c(Br)c2O)c(O)c1Br	> 100	> 100	> 100	> 100	> 100	> 100	> 100	> 100	> 100	> 100
Oc1ccc(Br)cc1Cc1cc(Br)ccc1O	3.12 (≈ 8.71 µM)	3.12 (≈ 8.71 µM)	3.12 (≈ 8.71 µM)	> 100	> 100	3.12 (≈ 8.71 µM)	1.56 (≈ 4.36 µM)	> 100	> 100	> 100
Oc1c(Br)cc(Br)cc1Cc1cc(Br)cc(Br)c1O	3.12 (≈ 6.05 µM)	1.56 (≈ 3.02 µM)	1.56 (≈ 3.02 µM)	> 100	> 100	1.56 (≈ 3.02 µM)	1.56 (≈ 3.02 µM)	> 100	> 100	> 100
Oc1ccc(Cc2ccc(O)c(Br)c2)cc1Br	25 (≈ 69.8 µM)	12.5 (≈ 34.9 µM)	25 (≈ 69.8 µM)	> 100	> 100	25 (≈ 69.8 µM)	12.5 (≈ 34.9 µM)	> 100	> 100	> 100
Oc1cc(Cc2cc(O)c(O)c(Br)c2Br)c(Br)c(Br)c1O	50 (≈ 91.3 µM)	25 (≈ 45.6 µM)	25 (≈ 45.6 µM)	1.56 (≈ 2.85 µM)	0.78 (≈ 1.42 µM)	50 (≈ 91.3 µM)	25 (≈ 45.6 µM)	> 100	1.56 (≈ 2.85 µM)	1.56 (≈ 2.85 µM)
Oc1ccc(Cc2ccc(O)c(O)c2)cc1O	> 100	> 100	> 100	> 100	> 100	> 100	> 100	> 100	> 100	> 100
OCc1cc(O)c(O)c(Br)c1Cc1cc(O)c(O)c(Br)c1Br	100 (≈ 200 µM)	100 (≈ 200 µM)	50 (≈ 100 µM)	50 (≈ 100 µM)	> 100	100 (≈ 200 µM)	50 (≈ 100 µM)	> 100	100 (≈ 200 µM)	50 (≈ 100 µM)
Oc1c(Br)cc(Cc2cc(Br)c(O)c(Br)c2)cc1Br	> 100	> 100	> 100	> 100	> 100	> 100	> 100	> 100	> 100	> 100
COCc1cc(O)c(O)c(Br)c1Br	> 100	> 100	> 100	12.5 (≈ 40.1 µM)	> 100	> 100	> 100	> 100	100 (≈ 321 µM)	12.5 (≈ 40.1 µM)
Oc1ccc(Cc2cc(Br)c(O)c(Br)c2)cc1Br	6.25 (≈ 14.3 µM)	6.25 (≈ 14.3 µM)	12.5 (≈ 28.6 µM)	> 100	> 100	6.25 (≈ 14.3 µM)	6.25 (≈ 14.3 µM)	> 100	> 100	> 100
Oc1ccccc1Cc1cc(Br)ccc1O	25 (≈ 89.6 µM)	25 (≈ 89.6 µM)	25 (≈ 89.6 µM)	> 100	> 100	25 (≈ 89.6 µM)	25 (≈ 89.6 µM)	> 100	> 100	> 100
NCCc1cc(Br)c(O)c(Br)c1	> 100	> 100	100 (≈ 339 µM)	> 100	> 100	> 100	> 100	> 100	100 (≈ 339 µM)	> 100
C[C@@H]1[C@H](O)[C@@H](C)/C=C/C=C/C=C/C=C/C=C/C=C/C=C/[C@H](O[C@@H]2O[C@H](C)[C@@H](O)[C@H](N)[C@@H]2O)C[C@@H]2O[C@](O)(C[C@@H](O)C[C@@H](O)[C@H](O)CC[C@@H](O)C[C@@H](O)CC(=O)O[C@H]1C)C[C@H](O)[C@H]2C(=O)O [AMPHOTERICIN B]	–	–	–	3.12 (≈ 3.38 µM)	3.12 (≈ 3.38 µM)	–	–	–	6.25 (≈ 6.76 µM)	3.12 (≈ 3.38 µM)
CC1(C)S[C@@H]2[C@H](NC(=O)[C@H](N)c3ccccc3)C(=O)N2[C@H]1C(=O)O [AMPICILLIN]	3.12 (≈ 8.93 µM)	1.56 (≈ 4.46 µM)	1.56 (≈ 4.46 µM)	–	–	3.12 (≈ 8.93 µM)	1.56 (≈ 4.46 µM)	12.5 (≈ 35.8 µM)	–	–
OCc1cc(O)c(O)c(Br)c1Br [LANOSOL]	> 100	> 100	> 100	50 (≈ 168 µM)	> 100	> 100	> 100	> 100	> 100	50 (≈ 168 µM)

From ChEMBL document CHEMBL1140795, “Antimicrobial activities of the bromophenols from the red alga Odonthalia corymbifera and some synthetic derivatives” (2008)
